The source made the active and inactive calls. No cut-off for these calls is given here.
Legend:
[1] = target: T1, TGF-beta receptor type-1 (Rattus norvegicus) (UniProt P80204); assay: Inhibition of TGFbeta1 receptor in TGFbeta1-stimulated Sprague-Dawley rat cardiac fibroblasts assessed as reduction in alpha-SMA expression measured after 12 hrs by Western blot analysis
T1 sequence (whole entry): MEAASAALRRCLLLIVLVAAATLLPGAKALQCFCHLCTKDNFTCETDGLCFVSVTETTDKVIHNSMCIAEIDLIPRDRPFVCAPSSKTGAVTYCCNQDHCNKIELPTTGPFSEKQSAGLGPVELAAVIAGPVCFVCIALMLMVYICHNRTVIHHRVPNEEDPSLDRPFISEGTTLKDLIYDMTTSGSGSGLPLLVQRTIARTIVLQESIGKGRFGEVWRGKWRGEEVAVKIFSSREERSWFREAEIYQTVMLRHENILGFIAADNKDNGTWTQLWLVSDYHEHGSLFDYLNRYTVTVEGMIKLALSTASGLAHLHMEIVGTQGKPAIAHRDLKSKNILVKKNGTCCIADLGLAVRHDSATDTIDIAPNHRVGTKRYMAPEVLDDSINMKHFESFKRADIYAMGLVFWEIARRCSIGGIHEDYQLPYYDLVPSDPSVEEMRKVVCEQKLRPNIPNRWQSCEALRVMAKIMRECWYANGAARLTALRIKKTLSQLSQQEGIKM
Summary of the method: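 Primary rat cardiac fibroblasts (passages 2–4, 3×10^5 per well) treated with compound plus 10 ng/mL TGFβ1 for 12 h; tested at 2.5, 5 and 10 µM. Lysates run on 10% SDS-PAGE (30 µg protein), probed for FN, α-SMA and collagen I/III, and quantified by densitometry against GAPDH. N=3 independent experiments.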

[2] = target: T1, TGF-beta receptor type-1 (Rattus norvegicus); assay: Inhibition of TGFbeta1 receptor in TGFbeta1-stimulated Sprague-Dawley rat cardiac fibroblasts assessed as reduction in Smad3 phosphorylation at 10 uM measured after 5 to 30 mins by Western blot analysis
[3] = target: T1, TGF-beta receptor type-1 (Rattus norvegicus); assay: Inhibition of TGFbeta1 receptor in TGFbeta1-stimulated Sprague-Dawley rat cardiac fibroblasts assessed as reduction in Smad2 phosphorylation at 10 uM measured after 5 to 30 mins by Western blot analysis
[4] = species on record: Rattus norvegicus; assay: Effect on TGFbeta1 receptor expression in TGFbeta1-stimulated Sprague-Dawley rat cardiac fibroblasts at 2.5 to 10 uM measured after 5 mins by Western blot analysis; format: functional
[5] = target: T2, TGF-beta receptor type-1 (Homo sapiens, UniProt P36897); assay: Inhibition of recombinant human N-terminal GST-tagged TGFbeta1 receptor (80 to end residues) expressed in baculovirus infected Sf9 insect cells using casein as substrate measured after 2 hrs by ADP-Glo assay
T2 sequence (P36897 whole entry): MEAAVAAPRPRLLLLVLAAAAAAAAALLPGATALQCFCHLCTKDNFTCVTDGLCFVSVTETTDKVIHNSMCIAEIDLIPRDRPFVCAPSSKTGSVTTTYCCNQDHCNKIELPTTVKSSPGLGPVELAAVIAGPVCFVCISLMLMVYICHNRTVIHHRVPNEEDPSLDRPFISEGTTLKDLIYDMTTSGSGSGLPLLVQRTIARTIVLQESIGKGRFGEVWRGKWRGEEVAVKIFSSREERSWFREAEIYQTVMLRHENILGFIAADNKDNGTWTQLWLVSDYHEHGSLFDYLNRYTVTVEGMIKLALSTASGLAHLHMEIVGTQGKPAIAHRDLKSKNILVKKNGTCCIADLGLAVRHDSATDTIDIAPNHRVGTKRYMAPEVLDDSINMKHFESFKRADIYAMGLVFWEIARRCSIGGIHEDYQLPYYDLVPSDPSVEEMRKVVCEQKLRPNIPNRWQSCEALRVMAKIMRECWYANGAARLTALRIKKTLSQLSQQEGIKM

[6] = tested on: Rattus norvegicus; assay: Antifibrotic activity in abdominal aortic constriction Sprague-Dawley rat model of cardiac fibrosis assessed as reduction in Smad2 nuclear translocation in heart at 5 mg/kg, ip administered once daily for 4 weeks measured post-last dose by Western blot analysis; format: functional, organism-based
Summary of the method: (§1)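 AAC rats dosed ip daily for 4 weeks, n=8 per group. Hearts homogenized in lysis buffer with protease and phosphatase inhibitors and spun at 12,000 rpm for 30 min at 4 °C. Nuclear and cytoplasmic fractions prepared with a kit. Protein measured by BCA; 30 µg run on 10% SDS-PAGE, transferred to PVDF and immunoblotted; bands quantified by densitometry.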

[7] = tested on: Rattus norvegicus; assay: Antifibrotic activity in abdominal aortic constriction Sprague-Dawley rat model of cardiac fibrosis assessed as reduction in Smad3 nuclear translocation in heart at 5 mg/kg, ip administered once daily for 4 weeks measured post-last dose by Western blot analysis; format: functional, organism-based; summary of the method: as §1
[8] = tested on: Rattus norvegicus; assay: Antifibrotic activity in abdominal aortic constriction Sprague-Dawley rat model of cardiac fibrosis assessed as systolic left ventricular anterior wall thickness at 5 mg/kg, ip administered once daily for 4 weeks measured post-last dose by echocardiography (reference value: 3.92 +/- 0.42 mm); format: functional
[9] = tested on: Rattus norvegicus; assay: Antifibrotic activity in abdominal aortic constriction Sprague-Dawley rat model of cardiac fibrosis assessed as fractional shortening at 5 mg/kg, ip administered once daily for 4 weeks measured post-last dose by echocardiography (reference value: 48.17 +/- 4.69%); format: functional

With `C=C(C)[C@@H]1C/C=C(\C)C(=O)CCC2=C[C@@H]1OC2=O` the inhibition [1] was “Dose-dependent effect”, the inhibition [2] was “Active” and the inhibition [3] was “Active”. The Activity [4] was “inactive”, the IC50 [5] was 14.9 nM and the Activity [6] was “Active”. The Activity [7] was “Active”, the Activity [8] was 3.46 mm and the Activity [9] was 42.54%.

Source: ChEMBL document CHEMBL4373718, “Germacrane Sesquiterpenoids as a New Type of Anticardiac Fibrosis Agent Targeting Transforming Growth Factor β Type I Receptor” (J Med Chem, 2019)
